For orientation: inhibition means the change of the read-out against control, counted positive when it falls.

A short description of assay [1]: inhibitors of TNFa-induced NFkB p65 translocation, primary screen, imaging, HUVEC, MLSMR starter and 10KST1 sets (AID 438;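 active = inhibition above 20% together with a positive visual image hit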;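 also: compound added about 3h40 before a 20 min TNFalpha stimulation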;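 as to inhibition: signal is the nuclear over cytoplasmic p65 intensity ratio per well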). The conditions noted are these: HUVEC TNFa-induced p65 nuclear translocation; cell count: measured here: nuclei count (cytotoxicity indicator), at 2.08 µM; inhibition: at 2 µM, stronger effect = higher value, 0% TNFa-plus-vehicle, 100% no-TNFa wells.
The nature of assay [2]: inhibitors of mutant huntingtin aggregation, primary screen, imaging, exon1htt(103Q)mCFP cells, high-content imaging (AID 483;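 active = visual image review flags a hit and inhibition of aggregation exceeds 20%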;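 also: compound exposure lasted 3 days before fixation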;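 as to nuclei count: percent of the per-plate median nuclei count of sample wells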). The conditions noted are these: exon1htt(103Q)mCFP cell line, aggregate imaging, at 2 µM; inhibition of aggregation: stronger effect = higher value; nuclei count: measured here: cell count, toxicity.
The nature of assay [3]: inhibitors of E-selectin induction by TNFa, primary screen, imaging, HUVEC, immunofluorescence, MLSMR starter and 10KST1 sets (AID 487).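 As to inhibition: signal is fraction of cell area covered by stained E-selectin grains.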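 As to nuclei count: 100% = median nuclei count of all wells on the same plate.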 The conditions noted are these: HUVEC TNFalpha-induced E-selectin immunofluorescence imaging, at 2 µM; inhibition: stronger effect = higher value; nuclei count: measured here: cell number, toxicity.
The target of assay [4] is Voltage-gated potassium channel subunit beta-2 (Rattus norvegicus) (UniProt P62483). Nature of the assay: KvBeta enzyme negative modulators, primary screen, biochemical, NADPH fluorescence (AID 622;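 active = fluorescence slope higher than the sample average by over 3 SD, cut at about -0.22 in these data, passing the limit was not always enough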;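 also: slope of raw intensity against log time taken from 70 to 1610 s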). Particulars: recombinant KvBeta, 4-cyanobenzaldehyde reduction, at 10 µM, stronger effect = higher value.
Chain of Voltage-gated potassium channel subunit beta-2 (Rattus norvegicus) (P62483 whole entry, looked up): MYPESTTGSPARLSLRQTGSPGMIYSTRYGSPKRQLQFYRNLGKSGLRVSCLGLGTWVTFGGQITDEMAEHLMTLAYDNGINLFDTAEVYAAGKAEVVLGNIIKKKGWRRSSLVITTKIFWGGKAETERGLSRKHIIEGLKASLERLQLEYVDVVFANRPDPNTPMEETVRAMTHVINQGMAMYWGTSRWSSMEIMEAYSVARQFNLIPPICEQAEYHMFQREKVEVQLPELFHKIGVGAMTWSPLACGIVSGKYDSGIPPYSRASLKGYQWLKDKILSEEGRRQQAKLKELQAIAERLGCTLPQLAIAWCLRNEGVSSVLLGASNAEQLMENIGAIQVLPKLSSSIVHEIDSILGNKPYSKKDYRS
For assay [5] the target is unchanged. The experiment in a line: KvBeta positive modulators, primary screen, biochemical, NADPH fluorescence (AID 623;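 active = NADPH fluorescence slope more negative than the mean of all samples by about 3 SD, 99.7% confidence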;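 also: fluorescence intensity change per second fitted from 20 to 320 s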). Particulars: Recombinant KvBeta, NADPH fluorescence decrease slope, 10 min; at 10 µM; stronger effect = lower value.
For assay [6], the target named is Muscarinic acetylcholine receptor M4 (Homo sapiens) (UniProt P08173). The experiment in a line: compounds altering M4/GIRK thallium flux, either direction, primary screen, M4 allosteric agonist project, cell-based, HEK293 M4/GIRK, BTC-AM (AID 625;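 active = fluorescence slope after compound addition differing from the mean of all tested samples at 99.7% confidence, mostly higher but some lower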;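 also: thallium influx through GIRK channels coupled to M4 in HEK293 cells with BTC-AM dye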). The conditions noted are these: at 10 µM, actives lie on both sides. The method in brief: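 assay system = HEK293 cells with M4 receptor and GIRK channels | medium = pH 7.3 thallium assay buffer | doses = 10 µM final, single point | timing = cells overnight at 37 °C, BTC-AM loading 1 h, reads 2 min total | signal = BTC-AM fluorescence, 1 Hz kinetic reads | read-out = post-addition slope, 15–24 s, of baseline-normalized fluorescence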
Chain of Muscarinic acetylcholine receptor M4 (Homo sapiens) (P08173 whole entry, looked up): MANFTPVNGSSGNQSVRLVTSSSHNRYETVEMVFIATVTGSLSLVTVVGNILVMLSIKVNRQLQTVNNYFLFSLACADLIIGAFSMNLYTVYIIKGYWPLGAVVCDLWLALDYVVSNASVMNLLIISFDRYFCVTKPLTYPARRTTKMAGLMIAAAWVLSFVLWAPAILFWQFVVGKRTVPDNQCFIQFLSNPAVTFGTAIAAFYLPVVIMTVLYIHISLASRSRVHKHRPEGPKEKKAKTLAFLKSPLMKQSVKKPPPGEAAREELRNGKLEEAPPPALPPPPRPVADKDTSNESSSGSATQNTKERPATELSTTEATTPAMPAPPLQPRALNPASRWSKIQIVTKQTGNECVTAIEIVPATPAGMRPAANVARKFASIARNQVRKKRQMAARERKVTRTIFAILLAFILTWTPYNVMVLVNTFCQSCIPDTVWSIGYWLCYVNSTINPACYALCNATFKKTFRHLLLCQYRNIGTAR

The nature of assay [7]: inhibitors of Sendai virus-induced IRF3 signaling, primary screen, TLR/RLR signaling modifier project, cell-based, Sendai virus stimulus, luciferase, 10K MLSCN set (AID 602276;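 active = inhibition at or above 50% at 10 µM; inactive = inhibition below 50%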;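 also: firefly luciferase from ISG56 promoter only with Renilla not read in this screen; 0% = Sendai virus plus DMSO and 100% = medium plus DMSO without virus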). The conditions noted are these: HEK293 RL24 IRF3 luciferase reporter, at 10 µM, stronger effect = higher value. A general note: Reporter assays use an easily measured gene product as a stand-in for the process of interest.

A short description of assay [8]: inhibitors of poly I:C-induced TLR3 signaling, primary screen, cell-based, poly I:C stimulus, luciferase, 10K MLSCN set (AID 602277;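 active = inhibition of the reporter signal at or above 50%; inactive = inhibition below 50%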). The conditions noted are these: HEK293-TLR3 RL24 IRF3 luciferase reporter, at 10 µM, stronger effect = higher value.

Molecules are shown by their SMILES. Active and inactive are the calls of the source.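 The calls were made as follows, unless noted: active = visually confirmed hit in the image check and inhibition above 20%; inconclusive = visually confirmed hit but inhibition not above 20%; inactive = no visual hit in the image check.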

Consider `COc1ccc(S(=O)(=O)N2CCN(C3CCCCCCC3)CC2)cc1`, for which the cell count in assay [1] amounted to 360. For the same molecule, the inhibition was 2% (inactive) in assay [1], -8.4% (inactive) in assay [3], 16.2% (inactive) in assay [7] and 24.3% (inactive) in assay [8]. In addition, in assay [2], the inhibition of aggregation was 5.1% (inactive). Besides, the nuclei count in assay [2] turned out to be 105%; in assay [3] it was 108%. Further, the fluorescence slope was -0.533 (inactive) in assay [4] and 0.00334 (inactive) in assay [6]. Moreover, the NADPH fluorescence slope in assay [5] is -5.6e-05 (inactive).
As for `O=C(NCc1ccco1)c1cc2c(s1)CSC2`, the cell count in assay [1] was 473. In addition, the inhibition is -4.3% (inactive) in assay [1], -31.1% (inactive) in assay [3], 9.74% (inactive) in assay [7] and 12.5% (inactive) in assay [8]. In assay [2], the inhibition of aggregation is 3.2% (inactive). Further, the nuclei count is 105% in assay [2] and 118% in assay [3]. Further, the fluorescence slope is -0.544 (inactive) in assay [4] and 0.00557 (inactive) in assay [6]. Moreover, the NADPH fluorescence slope in assay [5] is 1.9e-05 (inactive).
For the molecule `COc1ccccc1NC(=O)C1=C(C)Nc2ncnn2C1c1ccc(C)o1` (centres undefined), the cell count in assay [1] was found to be 355. The inhibition in assay [1] was 14.6% (inactive); in assay [3] it was 56.5% (inactive); in assay [7], 19.9% (inactive); in assay [8], 20.2% (inactive). For the same molecule, the inhibition of aggregation in assay [2] was 24.5% (inactive). Also, the figures for the nuclei count in assay [2] and in assay [3] were 90.6% and 85.1%, respectively. Also, the fluorescence slope was -0.554 (inactive) in assay [4] and 0.00338 (inactive) in assay [6]. For the same molecule, the NADPH fluorescence slope in assay [5] was -0.000118 (inactive).
As for `CCc1nnc(NC(=O)c2cccc(C(=O)Nc3nnc(CC)s3)n2)s1`, the cell count in assay [1] was found to be 700. Also, the inhibition in assay [1] is -23.3% (inactive); in assay [3], -18.7% (inactive); in assay [7] it was -5.37% (inactive); in assay [8] it was -13.7% (inactive). Further, in assay [2], the inhibition of aggregation was 13.6% (inactive). Besides, the nuclei count in assay [2] worked out at 120%; in assay [3], 107%. The fluorescence slope in assay [4] is -0.398 (inactive); in assay [6], 0.00556 (inactive). For the same molecule, the NADPH fluorescence slope in assay [5] was -3.4e-05 (inactive).
Turning to `Cc1cc2oc(C(=O)NC3CCS(=O)(=O)C3)c(C)c2cc1C` (centres undefined), the cell count in assay [1] is 328. For the same molecule, the inhibition in assay [1] was 5.6% (inactive); in assay [3], -75.1% (inactive); in assay [7] it was 9.17% (inactive); in assay [8], -12% (inactive). In addition, the inhibition of aggregation in assay [2] was -2.9% (inactive). Also, the figures for the nuclei count in assay [2] and in assay [3] were 97% and 118%, respectively. In addition, the fluorescence slope was -0.576 (inactive) in assay [4] and 0.00365 (inactive) in assay [6]. In addition, the NADPH fluorescence slope in assay [5] was -3.1e-05 (inactive).
`O=C(O)c1ccc(-n2nnnc2Oc2ccccc2C(=O)N2CCOCC2)cc1`: in assay [1], the cell count was 478. Besides, the inhibition in assay [1] is -20.3% (inactive); in assay [3], 2.2% (inactive); in assay [7], 21% (inactive); in assay [8] it was 12.5% (inactive). In addition, the inhibition of aggregation in assay [2] was -2.2% (inactive). The nuclei count in assay [2] was 53.4%; in assay [3] it was 89.9%. Further, the fluorescence slope was -0.482 (inactive) in assay [4] and 0.0048 (inactive) in assay [6]. Also, the NADPH fluorescence slope in assay [5] is -1.8e-05 (inactive).
For the molecule `CCOC(=O)c1ccc(-c2c(C(=O)OCC)oc3cc(O)c(CC)cc3c2=O)o1`, in assay [1], the cell count came out at 676. Besides, the inhibition was 6.9% (inactive) in assay [1], -22.1% (inactive) in assay [3], 15.3% (inactive) in assay [7] and 7.61% (inactive) in assay [8]. Also, the inhibition of aggregation in assay [2] was 10.3% (inactive). The nuclei count is 104% in assay [2] and 100% in assay [3]. The results for the fluorescence slope in assay [4] and in assay [6] were -0.602 (inactive) and 0.00385 (inactive), respectively. The NADPH fluorescence slope in assay [5] is -2.5e-05 (inactive).
Take `CC(C)=CCSc1nnc(CCNC(=O)OC(C)(C)C)o1`: the cell count in assay [1] turned out to be 391. In addition, the inhibition is 14.5% (inactive) in assay [1], 22.3% (inactive) in assay [3], 9.62% (inactive) in assay [7] and 12.6% (inactive) in assay [8]. For the same molecule, the inhibition of aggregation in assay [2] is 17.1% (inactive). Besides, the figures for the nuclei count in assay [2] and in assay [3] were 90% and 95.7%, respectively. In addition, the fluorescence slope is -0.402 (inactive) in assay [4] and 0.00571 (inactive) in assay [6]. In addition, in assay [5], the NADPH fluorescence slope is 8.7e-05 (inactive).
In the case of `COc1ccc(-n2c(SCC(=O)Nc3ccc(C(=O)O)cc3)nnc2-c2cccs2)cc1`, the cell count in assay [1] is 443. For the same molecule, the inhibition in assay [1] is 2.8% (inactive); in assay [3] it was -43.4% (inactive); in assay [7], 0.267% (inactive); in assay [8], 6.83% (inactive). In addition, in assay [2], the inhibition of aggregation is -7.1% (inactive). The nuclei count was determined as 91.6% in assay [2] and 150% in assay [3]. The fluorescence slope in assay [4] is -0.451 (inactive); in assay [6], 0.00524 (inactive). The NADPH fluorescence slope in assay [5] was -0.000238 (inactive).
As to `O=C(NCCCN1CCCC1=O)c1cncc(Br)c1`, the cell count in assay [1] stood at 394. The inhibition is -5.8% (inactive) in assay [1], 54.5% (active) in assay [3], 13.1% (inactive) in assay [7] and 24.3% (inactive) in assay [8]. Also, the inhibition of aggregation in assay [2] was 14.1% (inactive). In addition, the values for the nuclei count in assay [2] and in assay [3] were 91.8% and 72.7%, respectively. Moreover, the values for the fluorescence slope in assay [4] and in assay [6] were -0.418 (inactive) and 0.00605 (inactive), respectively. Further, the NADPH fluorescence slope in assay [5] is -9.4e-05 (inactive).
`CN(C)CC(=O)N1c2ccccc2CCc2ccc(NC(=O)c3ccc(N)cc3)cc21`: the cell count in assay [1] was determined as 555. Moreover, the inhibition in assay [1] was -15.6% (inactive); in assay [3] it was -115% (inactive); in assay [7] it was 11.3% (inactive); in assay [8], 26.6% (inactive). Moreover, in assay [2], the inhibition of aggregation is 3.6% (inactive). Also, the nuclei count in assay [2] worked out at 95.1%; in assay [3] it was 108%. For the same molecule, the fluorescence slope in assay [4] is -0.571 (inactive); in assay [6], 0.00297 (inactive). Further, the NADPH fluorescence slope in assay [5] was -5.5e-05 (inactive).
For `CCOc1ccc(C2/C(=C(/O)c3ccccc3)C(=O)C(=O)N2CCCN(C)C)cc1OC` (centres undefined), the cell count in assay [1] came to 411. The inhibition was -1.1% (inactive) in assay [1], -29.6% (inactive) in assay [3], 19.2% (inactive) in assay [7] and 15.1% (inactive) in assay [8]. Also, the inhibition of aggregation in assay [2] is -13.7% (inactive). For the same molecule, the values for the nuclei count in assay [2] and in assay [3] were 102% and 92.2%, respectively. The fluorescence slope in assay [4] was -0.446 (inactive); in assay [6] it was 0.00491 (inactive). The NADPH fluorescence slope in assay [5] was -4.1e-05 (inactive).
For the molecule `CC(C)Cn1c(=O)c(C(=O)NCc2ccccn2)c(O)c2ccccc21`, the cell count in assay [1] was 771. Besides, the inhibition was -20.7% (inactive) in assay [1], -24% (inactive) in assay [3], 10.4% (inactive) in assay [7] and -3.14% (inactive) in assay [8]. Besides, in assay [2], the inhibition of aggregation is -28.1% (inactive). Besides, the results for the nuclei count in assay [2] and in assay [3] were 104% and 108%, respectively. For the same molecule, the fluorescence slope in assay [4] was -0.37 (inactive); in assay [6], 0.00508 (inactive). Moreover, the NADPH fluorescence slope in assay [5] is -4.4e-05 (inactive).
Consider `Cc1ccc2cc(CN(CC(C)C)C(=O)C3CCCO3)c(=O)[nH]c2c1` (centres undefined), for which the cell count in assay [1] was found to be 510. In addition, the inhibition was 6.3% (inactive) in assay [1], -62.4% (inactive) in assay [3], 3.89% (inactive) in assay [7] and 26.4% (inactive) in assay [8]. Further, the inhibition of aggregation in assay [2] is 12% (inactive). In addition, the nuclei count in assay [2] was found to be 90%; in assay [3] it was 147%. Besides, the fluorescence slope was -0.565 (inactive) in assay [4] and 0.00521 (inactive) in assay [6]. In addition, the NADPH fluorescence slope in assay [5] is 6.7e-05 (inactive).

The values are drawn from PubChem BioAssay.
